From ChEMBL document CHEMBL1817556, “Substituted lactam and cyclic azahemiacetals modulate Pseudomonas aeruginosa quorum sensing” (Bioorg Med Chem, 2011)

Target: 3-(3-hydroxydecanoyloxy)decanoate synthase (Pseudomonas aeruginosa (strain ATCC 15692 / PAO1 / 1C / PRS 101 / LMG12228)) (UniProt Q51559)
Test: Modulation of Pseudomonas aeruginosa lacZ-fused rhlA expressed in Escherichia coli DH5alpha co-expressing Ptac-rhlR at 0.002 mM after 4 hrs by beta-galactosidase assay relative to control
Method in brief: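 E. coli DH5α carrying pECP61.5 (Ptac-rhlR plus PrhlA-lacZ) was grown overnight in LB with ampicillin 100 μg/ml and diluted to OD600 0.150. It was induced with 1 mM IPTG, and 2 μM C4-HSL plus compound or DMSO were added at OD600 1.0. Cultures were shaken 4 h at 37°C and β-galactosidase read in Miller units. Activity is % of solvent control, triplicates, ≥2 biological repeats, paired two-tailed t-test.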

## CCCC(=O)N[C@H]1CCOC1=O
  Activity: 100%
